According to ChEMBL document CHEMBL1671684, “In vitro resistance profile of the hepatitis C virus NS3/4A protease inhibitor TMC435” (Antimicrob Agents Chemother, 2010):
Activity calls are given as the source filed them. The rule behind the calls is not given here.

Assays:
Hepatitis C virus [1] = test: Antiviral activity against Hepatitis C virus subtype 1b expressing NS3 V36A mutant infected in HuH7 cells after 48 hrs by luciferase reporter assay; format: functional, organism-based, Hepacivirus hominis; settings: genotype 1b, Huh-7, 48 h
Outline: (§1)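 Genotype 1b con1 subgenomic bicistronic replicon (clone ET) with luciferase reporter and adaptive mutations E1202G, T1280I, K1846T, carrying site-directed NS3 single or double mutations. 10 μg wild-type or mutant replicon RNA electroporated into Huh7-lunet cells, seeded 4,000 cells/well over a nine-point inhibitor dilution series, 48 h at 37°C, 5% CO2, then luminescence read. EC50 taken as median of individual experiments; fold change relative to parental replicon EC50.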

Hepatitis C virus [2] = test: Ratio of EC50 for Hepatitis C virus subtype 1b expressing NS3 F43I mutant to EC50 for Hepatitis C virus subtype 1b expressing WT NS3 infected in HuH7 cells after 48 hrs by luciferase reporter assay; format: functional, Hepacivirus hominis, genotype 1b, Huh-7
Outline: (§2)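 Transient replicon assay: site-directed single or multiple NS3 mutations engineered into genotype 1b (con1, clone ET) subgenomic bicistronic replicon with luciferase reporter and adaptive mutations E1202G, T1280I, K1846T. Huh7-lunet cells electroporated with 10 μg wild-type or mutant replicon RNA, seeded 4,000 cells/well with nine-point inhibitor dilution; 48 h, 37°C, 5% CO2; luminescence read-out. EC50 as median of individual experiments; fold change versus parental replicon EC50.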

Hepatitis C virus [3] = test: Ratio of EC50 for Hepatitis C virus subtype 1b expressing NS3 R155Q mutant to EC50 for Hepatitis C virus subtype 1b expressing WT NS3 infected in HuH7 cells after 48 hrs by luciferase reporter assay; format: functional, Hepacivirus hominis, genotype 1b, Huh-7; outline: as §2
Hepatitis C virus [4] = test: Antiviral activity against Hepatitis C virus subtype 1b expressing NS3 V170A mutant infected in HuH7 cells after 48 hrs by luciferase reporter assay; format: functional, organism-based, Hepacivirus hominis; settings: genotype 1b, Huh-7, 48 h; outline: as §1
Hepatitis C virus [5] = test: Antiviral activity against Hepatitis C virus subtype 1b expressing NS3 R155G mutant infected in HuH7 cells after 48 hrs by luciferase reporter assay; format: functional, organism-based, Hepacivirus hominis; settings: genotype 1b, Huh-7, 48 h; outline: as §1
Hepatitis C virus [6] = test: Antiviral activity against Hepatitis C virus subtype 1b expressing NS3 T54S mutant infected in HuH7 cells after 48 hrs by luciferase reporter assay; format: functional, organism-based, Hepacivirus hominis; settings: genotype 1b, Huh-7, 48 h; outline: as §1
Hepatitis C virus [7] = test: Antiviral activity against Hepatitis C virus subtype 1b expressing NS3 D168V mutant infected in HuH7 cells after 48 hrs by luciferase reporter assay; format: functional, organism-based, Hepacivirus hominis; settings: genotype 1b, Huh-7, 48 h; outline: as §1
Hepatitis C virus [8] = test: Antiviral activity against Hepatitis C virus subtype 1b expressing NS3 Q80R and D168E mutant infected in HuH7 cells after 48 hrs by luciferase reporter assay; format: functional, organism-based, Hepacivirus hominis; settings: genotype 1b, Huh-7, 48 h; outline: as §1
Hepatitis C virus [9] = test: Ratio of EC50 for Hepatitis C virus subtype 1b expressing NS3 R155G mutant to EC50 for Hepatitis C virus subtype 1b expressing WT NS3 infected in HuH7 cells after 48 hrs by luciferase reporter assay; format: functional, Hepacivirus hominis, genotype 1b, Huh-7; outline: as §2
Hepatitis C virus [10] = test: Ratio of EC50 for Hepatitis C virus subtype 1b expressing NS3 A156G mutant to EC50 for Hepatitis C virus subtype 1b expressing WT NS3 infected in HuH7 cells after 48 hrs by luciferase reporter assay; format: functional, Hepacivirus hominis, genotype 1b, Huh-7; outline: as §1
Hepatitis C virus [11] = test: Antiviral activity against Hepatitis C virus subtype 1b expressing NS3 F43I mutant infected in HuH7 cells after 48 hrs by luciferase reporter assay; format: functional, organism-based, Hepacivirus hominis; settings: genotype 1b, Huh-7, 48 h; outline: as §1
Hepatitis C virus [12] = test: Antiviral activity against Hepatitis C virus subtype 1b expressing NS3 V36L mutant infected in HuH7 cells after 48 hrs by luciferase reporter assay; format: functional, organism-based, Hepacivirus hominis; settings: genotype 1b, Huh-7, 48 h; outline: as §1
Hepatitis C virus [13] = test: Antiviral activity against Hepatitis C virus subtype 1b expressing NS3 Q80L mutant infected in HuH7 cells after 48 hrs by luciferase reporter assay; format: functional, organism-based, Hepacivirus hominis; settings: genotype 1b, Huh-7, 48 h; outline: as §1
Hepatitis C virus [14] = test: Ratio of EC50 for Hepatitis C virus subtype 1b expressing NS3 V36L mutant to EC50 for Hepatitis C virus subtype 1b expressing WT NS3 infected in HuH7 cells after 48 hrs by luciferase reporter assay; format: functional, Hepacivirus hominis, genotype 1b, Huh-7; outline: as §2
Hepatitis C virus [15] = test: Ratio of EC50 for Hepatitis C virus subtype 1b expressing NS3 R155T mutant to EC50 for Hepatitis C virus subtype 1b expressing WT NS3 infected in HuH7 cells after 48 hrs by luciferase reporter assay; format: functional, Hepacivirus hominis, genotype 1b, Huh-7; outline: as §2
Hepatitis C virus [16] = test: Ratio of EC50 for Hepatitis C virus subtype 1b expressing NS3 D168T mutant to EC50 for Hepatitis C virus subtype 1b expressing WT NS3 infected in HuH7 cells after 48 hrs by luciferase reporter assay; format: functional, Hepacivirus hominis, genotype 1b, Huh-7; outline: as §2
Hepatitis C virus [17] = test: Antiviral activity against Hepatitis C virus subtype 1b expressing NS3 Q41R mutant infected in HuH7 cells after 48 hrs by luciferase reporter assay; format: functional, organism-based, Hepacivirus hominis; settings: genotype 1b, Huh-7, 48 h; outline: as §1
Hepatitis C virus [18] = test: Ratio of EC50 for Hepatitis C virus subtype 1b expressing NS3 Q41R mutant to EC50 for Hepatitis C virus subtype 1b expressing WT NS3 infected in HuH7 cells after 48 hrs by luciferase reporter assay; format: functional, Hepacivirus hominis, genotype 1b, Huh-7; outline: as §2
Hepatitis C virus [19] = test: Inhibition of Hepatitis C virus subtype 1b NS3/4A protease
Hepatitis C virus [20] = test: Antiviral activity against Hepatitis C virus subtype 2a JFH1 infected in HuH7.5 cells assessed as viral RNA replication after initial decline at 4000 nM after 3 days by TaqMan RT-PCR; format: functional, organism-based; settings: Hepacivirus hominis
Hepatitis C virus [21] = test: Antiviral activity against Hepatitis C virus subtype 2a JFH1 infected in HuH7.5 cells assessed as delay in occurrence of the viral-induced CPE at 500 nM after 3 days by luciferase reporter assay; format: functional, organism-based; settings: Hepacivirus hominis
Hepatitis C virus [22] = test: Antiviral activity against Hepatitis C virus subtype 2a JFH1 infected in HuH7.5 cells assessed as reduction in cellular viral RNA levels normalized to RPL13A RNA levels at 500 nM after 3 days by TaqMan RT-PCR; format: functional, organism-based; settings: Hepacivirus hominis
[23] = Inhibition of Hepatitis C virus subtype 4a NS3/4A protease
Hepatitis C virus [24] = test: Antiviral activity against Hepatitis C virus subtype 2a JFH1 infected in HuH7.5 cells assessed as decline in viral RNA replication at 500 nM after 14 passages by TaqMan RT-PCR; format: functional, organism-based; settings: Hepacivirus hominis
Outline: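 Huh7.5 cells electroporated with JFH-1wt RNA (genotype 2a, no reporter) in Cytomix with 2 mM ATP and 5 mM glutathione, then 500,000 cells seeded. From day 3, cells passaged with inhibitor at 500 nM or vehicle. HCV RNA quantified at each passage by TaqMan real-time RT-PCR, normalised to host RPL13A RNA by comparative CT. Day-3 level set as 100%.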

[25] = Inhibition of Hepatitis C virus subtype 3a NS3/4A protease
[26] = Inhibition of Hepatitis C virus subtype 6a NS3/4A protease
[27] = Inhibition of Hepatitis C virus subtype 1a NS3/4A protease
Hepatitis C virus [28] = test: Antiviral activity against Hepatitis C virus subtype 2a JFH1 infected in HuH7.5 cells assessed as viral RNA replication after initial decline at 500 nM after 3 days by TaqMan RT-PCR; format: functional, organism-based; settings: Hepacivirus hominis
Hepatitis C virus [29] = test: Antiviral activity against Hepatitis C virus subtype 1a infected in human assessed as suppression of viral RNA level at 200 mg administered SID for 5 days measured after 3 days last postdose; format: functional, organism-based; settings: Hepacivirus hominis

| SMILES | EC50 (Hepatitis C virus [1]) [µM] | Ratio EC50 (Hepatitis C virus [2]) | Ratio EC50 (Hepatitis C virus [3]) | EC50 (Hepatitis C virus [4]) [µM] | EC50 (Hepatitis C virus [5]) [µM] | EC50 (Hepatitis C virus [6]) [µM] | EC50 (Hepatitis C virus [7]) [µM] | EC50 (Hepatitis C virus [8]) [µM] | Ratio EC50 (Hepatitis C virus [9]) | Ratio EC50 (Hepatitis C virus [10]) | EC50 (Hepatitis C virus [11]) [µM] | EC50 (Hepatitis C virus [12]) [µM] | EC50 (Hepatitis C virus [13]) [µM] | Ratio EC50 (Hepatitis C virus [14]) | Ratio EC50 (Hepatitis C virus [15]) | Ratio EC50 (Hepatitis C virus [16]) | EC50 (Hepatitis C virus [17]) [µM] | Ratio EC50 (Hepatitis C virus [18]) | further results |
| --- | --- | --- | --- | --- | --- | --- | --- | --- | --- | --- | --- | --- | --- | --- | --- | --- | --- | --- | --- |
| CC(C)(C)NC(=O)N[C@H](C(=O)N1C[C@H]2[C@@H]([C@H]1C(=O)NC(CC1CCC1)C(=O)C(N)=O)C2(C)C)C(C)(C)C (some centres undefined) [BOCEPREVIR] | 1.45 | 1.1 | 1.4 | 1.55 | 4.47 | 1.11 | 0.083 | 0.062 | 20 | 2.1 | 0.242 | 0.11 | 0.133 | 1.6 | 51 | 1.1 |  |  |  |
| COc1ccc2c(O[C@@H]3C[C@H]4C(=O)N[C@]5(C(=O)O)C[C@H]5/C=C\CCCCC[C@H](NC(=O)OC5CCCC5)C(=O)N4C3)cc(-c3csc(NC(C)C)n3)nc2c1 [CILUPREVIR] | 0.001 | 0.5 | 242 |  | 1 | 0.0009 | 1.81 | 0.087 | 811 | 12 | 0.0004 | 0.0014 |  | 1 | 562 | 844 | 0.0023 | 2.8 |  |
| COc1ccc2c(O[C@@H]3C[C@H]4C(=O)N[C@]5(C(=O)NS(=O)(=O)C6CC6)C[C@H]5/C=C\CCCCN(C)C(=O)[C@@H]4C3)cc(-c3nc(C(C)C)cs3)nc2c1C [SIMEPREVIR] | 0.034 | 89 | 1.6 | 0.022 | 0.35 | 0.0054 | 17.9 | 5.9 | 20 | 16 | 0.562 | 0.018 | 0.012 | 1.7 | 24 | 308 | 0.018 | 1.7 | Ki (Hepatitis C virus [19]): 0.0005 µM; inhibition (Hepatitis C virus [20]): inactive; inhibition (Hepatitis C virus [21]): Active; inhibition (Hepatitis C virus [22]): Active; IC50 [23]: < 0.013 µM; inhibition (Hepatitis C virus [24]): Active; IC50 [25]: 0.037 µM; IC50 [26]: < 0.013 µM; Ki [27]: 0.0004 µM; inhibition (Hepatitis C virus [28]): inactive; inhibition (Hepatitis C virus [29]): Active |
| CCC[C@H](NC(=O)[C@@H]1[C@H]2CCC[C@H]2CN1C(=O)[C@@H](NC(=O)[C@@H](NC(=O)c1cnccn1)C1CCCCC1)C(C)(C)C)C(=O)C(=O)NC1CC1 [TELAPREVIR] |  |  | 2.5 |  | 9.63 |  |  |  | 20 | 0.6 |  | 0.3 |  | 3.1 | 74 | 1 |  |  |  |
